Data set [1] relates to Rattus norvegicus. Description: Toxicity in Sprague-Dawley rat assessed as exploratory behavior at 10 to 2000 ug/kg, ip measured after 30 mins. It counts as organism-based. As to conditions: in vivo, 0.5 h.
The subject of data set [2] is Rattus norvegicus. Description: Antihypertensive activity in Wistar rat assessed as inhibition of methoxamine-induced change in heart rate at 0.1 mg/kg, iv administered 10 mins after methoxamine challenge. The format is functional. A digest of the protocol:
(§1)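 Male Wistar rats (200–290 g) anaesthetized with i.p. thiopental 70 mg/kg, maintained by thiopental infusion, 36–37 °C. Carotid catheter for BP/HR, jugular line for infusion. Methoxamine i.v. infusion 10 or 20 µg/kg/min began 10 min before 0.1 mg/kg i.v. bolus. Readout is ΔMAP or ΔHR from time 0. Five to seven rats per group; repeated-measures ANOVA.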

Data set [3] has as its system Rattus norvegicus. As to the kind of experiment: Antihypertensive activity in Wistar rat assessed as inhibition of methoxamine-induced change in heart rate at 0.1 mg/kg, iv administered 10 mins after 10 ug/kg/min methoxamine challenge. It counts as functional, organism-based. Details: dose 0.1 mg/kg. A digest of the protocol:
as §1

For data set [4], the system named is Rattus norvegicus. As to the kind of experiment: Toxicity in Sprague-Dawley rat assessed as loss of spontaneous locomotory activity at 10 to 2000 ug/kg, ip measured within 5 to 8 mins. It counts as organism-based. As to conditions: in vivo. A digest of the protocol:
(§2)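 Male Sprague–Dawley rats (250–270 g) were handled by the experimenter one day before testing. Compound was dissolved in sterile saline and given i.p. If no loss of righting reflex occurred after 5 min, the dose was repeated, up to 2000 µg/kg cumulative. Animals were watched for righting reflex, locomotion, motor coordination and behaviour. Righting reflex was scored at 30 min.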

Data set [5] relates to Rattus norvegicus. Description: Toxicity in Sprague-Dawley rat assessed as reduced motor co-ordination at 10 to 2000 ug/kg, ip measured within 5 to 8 mins. It counts as organism-based. As to conditions: in vivo. An outline of the steps:
as §2

For data set [6], the system named is Rattus norvegicus. As to the kind of experiment: Toxicity in Sprague-Dawley rat assessed as still state at 10 to 2000 ug/kg, ip measured after 30 mins. It counts as organism-based. As to conditions: in vivo, 0.5 h. An outline of the steps: as §2
In the next data set the target is Nischarin (Rattus norvegicus, UniProt Q4G017). Description: Displacement of [3H]clonidine from imidazoline I1 receptor in Sprague-Dawley rat kidney membranes after 45 mins by scintillation counting. It counts as cell membranes, Membrane. A digest of the protocol:
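Crude P2 membranes from male Sprague–Dawley rat kidney, 0.2–0.5 mg protein. […] Specific binding defined by 10 µM rilmenidine. 11 concentrations from 0.01 to 100 µM, 50 mM Tris-HCl pH 7.4, 45 min at RT. Filtration and scintillation counting; IC50.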
(In general: In a radioligand displacement assay an active substance lowers the binding of a labelled ligand.)

The subject of data set [7] is Rattus norvegicus. As to the kind of experiment: Antihypertensive activity in Wistar rat assessed as inhibition of methoxamine-induced change in heart rate at 0.1 mg/kg, iv co-administered with 20 ug/kg/min methoxamine challenge. It counts as functional, organism-based. Details: dose 0.1 mg/kg. A digest of the protocol:
as §1

The test system of data set [8] is Rattus norvegicus. Description: Toxicity in Sprague-Dawley rat assessed as resistance to handling at 10 to 2000 ug/kg, ip measured after 30 mins. It counts as organism-based. As to conditions: in vivo, 0.5 h. A digest of the protocol: as §2
In data set [9] the test system is Rattus norvegicus. Description: Anxiolytic activity in Sprague-Dawley rat assessed as loss of righting reflex at 1000 ug/kg, ip measured after 30 mins. It counts as functional, organism-based. A digest of the protocol: as §2
Data set [10] relates to Rattus norvegicus. As to the kind of experiment: Anxiolytic activity in Sprague-Dawley rat assessed as loss of righting reflex at 100 ug/kg, ip measured after 30 mins. It counts as functional, organism-based. A digest of the protocol:
as §2

The subject of data set [11] is Rattus norvegicus. As to the kind of experiment: Toxicity in Sprague-Dawley rat assessed as increase in body temperature at 10 to 2000 ug/kg, ip measured after 30 mins. The format is organism-based. As to conditions: in vivo, 0.5 h.
Data set [12] has as its target T1, Adrenergic receptor alpha-2 (Rattus norvegicus, UniProt P22086+P19328+P22909).
T1 sequence (P22086 whole entry): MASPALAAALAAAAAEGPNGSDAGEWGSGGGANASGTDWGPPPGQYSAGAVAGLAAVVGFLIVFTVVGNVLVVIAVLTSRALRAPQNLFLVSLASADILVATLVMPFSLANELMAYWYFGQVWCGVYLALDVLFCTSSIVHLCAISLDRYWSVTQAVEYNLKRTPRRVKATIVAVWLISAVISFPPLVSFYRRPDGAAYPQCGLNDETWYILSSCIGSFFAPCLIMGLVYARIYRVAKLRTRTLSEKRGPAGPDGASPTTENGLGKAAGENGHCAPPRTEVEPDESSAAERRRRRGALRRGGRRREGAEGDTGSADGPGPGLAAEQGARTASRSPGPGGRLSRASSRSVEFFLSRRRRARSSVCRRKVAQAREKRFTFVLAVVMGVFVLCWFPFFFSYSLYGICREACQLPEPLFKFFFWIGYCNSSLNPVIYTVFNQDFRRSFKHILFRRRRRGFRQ
T1 sequence (P19328 whole entry): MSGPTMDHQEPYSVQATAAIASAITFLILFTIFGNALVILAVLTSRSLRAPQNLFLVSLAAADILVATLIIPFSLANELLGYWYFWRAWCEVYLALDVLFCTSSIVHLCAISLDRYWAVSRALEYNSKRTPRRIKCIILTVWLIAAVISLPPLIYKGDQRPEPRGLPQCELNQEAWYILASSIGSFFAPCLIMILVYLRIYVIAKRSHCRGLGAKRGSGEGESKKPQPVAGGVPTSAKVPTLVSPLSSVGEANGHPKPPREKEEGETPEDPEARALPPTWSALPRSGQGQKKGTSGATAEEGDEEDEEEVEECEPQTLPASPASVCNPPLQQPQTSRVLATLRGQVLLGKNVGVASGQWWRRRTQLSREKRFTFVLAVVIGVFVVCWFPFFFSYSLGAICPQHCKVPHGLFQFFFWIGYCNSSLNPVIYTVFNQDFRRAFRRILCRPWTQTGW
T1 sequence (P22909 whole entry): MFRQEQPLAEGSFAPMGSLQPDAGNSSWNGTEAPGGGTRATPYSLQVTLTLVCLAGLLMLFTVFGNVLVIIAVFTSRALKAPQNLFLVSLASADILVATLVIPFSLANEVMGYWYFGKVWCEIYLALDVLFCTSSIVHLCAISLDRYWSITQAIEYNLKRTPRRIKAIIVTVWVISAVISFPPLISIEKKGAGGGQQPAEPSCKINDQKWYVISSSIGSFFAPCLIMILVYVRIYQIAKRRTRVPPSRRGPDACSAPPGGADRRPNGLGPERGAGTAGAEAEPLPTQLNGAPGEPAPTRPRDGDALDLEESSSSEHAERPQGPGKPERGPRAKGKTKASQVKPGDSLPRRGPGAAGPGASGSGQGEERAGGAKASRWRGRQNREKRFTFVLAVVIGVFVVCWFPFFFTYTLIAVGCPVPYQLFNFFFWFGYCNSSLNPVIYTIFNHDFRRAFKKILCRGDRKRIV
Description: Displacement of […] from adrenoceptor alpha2 in Sprague-Dawley rat brain membranes after 45 mins by scintillation counting. The format is cell membranes, Membrane. A digest of the protocol:
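Crude P2 membranes from male Sprague–Dawley rat brain (250–280 g), 0.2–0.3 mg protein. Radioligand 1 nM: [3H]2BFI for I2, [3H]prazosin for α1, [3H]RX821002 for α2. Non-specific binding defined by 10 µM BU224 (I2), 10 µM phenylephrine (α1) or 10 µM rauwolscine (α2). 11 concentrations from 0.01 nM to 100 µM, triplicate, 45 min at RT. Filtration and scintillation counting; Ki by Cheng–Prusoff.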

The test system of data set [13] is Rattus norvegicus. Description: Anxiolytic activity in Sprague-Dawley rat assessed as loss of righting reflex at 2000 ug/kg, ip measured after 30 mins. The format is functional, organism-based. A digest of the protocol:
as §2

Data set [14] relates to Rattus norvegicus. Description: Antihypertensive activity in Wistar rat assessed as inhibition of methoxamine-induced change in blood pressure at 0.1 mg/kg, iv administered 10 mins after 20 ug/kg/min methoxamine challenge. The format is functional, organism-based. Details: dose 0.1 mg/kg. An outline of the steps: as §1

Calls of active or inactive are those of the source. No cut-off for these calls is given here.

Nischarin, sequence (Q4G017 whole entry): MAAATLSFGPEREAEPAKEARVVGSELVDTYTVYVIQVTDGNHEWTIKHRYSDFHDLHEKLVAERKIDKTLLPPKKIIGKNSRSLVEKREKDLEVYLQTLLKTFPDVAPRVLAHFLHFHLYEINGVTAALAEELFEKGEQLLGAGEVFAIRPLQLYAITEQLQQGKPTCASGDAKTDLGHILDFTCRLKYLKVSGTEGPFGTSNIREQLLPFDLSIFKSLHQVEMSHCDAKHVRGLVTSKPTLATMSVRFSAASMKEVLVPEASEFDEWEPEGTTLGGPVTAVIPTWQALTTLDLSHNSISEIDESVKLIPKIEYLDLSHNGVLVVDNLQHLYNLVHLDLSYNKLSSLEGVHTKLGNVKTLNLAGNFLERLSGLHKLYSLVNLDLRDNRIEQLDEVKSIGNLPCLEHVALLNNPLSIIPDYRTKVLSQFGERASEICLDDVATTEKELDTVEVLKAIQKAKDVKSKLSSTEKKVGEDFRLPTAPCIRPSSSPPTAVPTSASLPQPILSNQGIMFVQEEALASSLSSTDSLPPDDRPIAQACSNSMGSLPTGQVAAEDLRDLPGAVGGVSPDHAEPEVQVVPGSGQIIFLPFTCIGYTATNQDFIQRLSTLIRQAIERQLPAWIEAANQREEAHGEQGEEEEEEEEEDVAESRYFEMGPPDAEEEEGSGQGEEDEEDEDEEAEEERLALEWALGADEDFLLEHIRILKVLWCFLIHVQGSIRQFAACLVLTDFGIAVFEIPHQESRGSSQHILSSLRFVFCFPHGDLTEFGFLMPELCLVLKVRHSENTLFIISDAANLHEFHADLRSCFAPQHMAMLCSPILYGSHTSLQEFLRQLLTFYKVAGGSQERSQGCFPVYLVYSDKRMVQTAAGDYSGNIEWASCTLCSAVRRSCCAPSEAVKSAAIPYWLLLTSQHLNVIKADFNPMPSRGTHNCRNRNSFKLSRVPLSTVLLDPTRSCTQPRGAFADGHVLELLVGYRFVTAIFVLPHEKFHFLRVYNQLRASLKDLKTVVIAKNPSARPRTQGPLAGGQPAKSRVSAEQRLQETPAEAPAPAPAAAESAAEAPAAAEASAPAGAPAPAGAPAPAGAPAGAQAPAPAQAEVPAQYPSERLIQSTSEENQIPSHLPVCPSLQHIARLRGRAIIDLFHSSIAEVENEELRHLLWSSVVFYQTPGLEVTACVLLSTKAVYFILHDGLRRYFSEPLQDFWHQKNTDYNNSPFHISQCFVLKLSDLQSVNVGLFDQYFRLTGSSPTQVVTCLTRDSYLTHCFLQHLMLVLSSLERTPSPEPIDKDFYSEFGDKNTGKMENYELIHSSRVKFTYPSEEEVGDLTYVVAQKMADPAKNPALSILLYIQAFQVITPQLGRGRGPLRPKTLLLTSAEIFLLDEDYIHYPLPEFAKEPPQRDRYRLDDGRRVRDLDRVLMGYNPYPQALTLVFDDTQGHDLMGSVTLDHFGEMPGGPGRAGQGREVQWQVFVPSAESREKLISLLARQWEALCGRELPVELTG

In general, IC50 refers to the midpoint of a concentration-inhibition curve. Higher therefore signals lower potency. By Ki is commonly meant the equilibrium dissociation constant of an inhibitor or competing ligand from its target. A higher Ki goes with a looser hold on the target. `Cl.Clc1cccc2cnn(CC3=NCCN3)c12`: the Activity entry in the data set with Rattus norvegicus [1] is “Non-toxic”; with Rattus norvegicus [2], -131.8 bpm; in the data set with Rattus norvegicus [4], “Toxic”; in the data set on Rattus norvegicus [5], “Toxic”; with Rattus norvegicus [6] it was “Non-toxic”; with Rattus norvegicus [8] it was “Non-toxic”. Further, the Activity entry with Rattus norvegicus [11] was “Toxic”. Further, the outcome in the data set on Rattus norvegicus [3], in the data set on Rattus norvegicus [10] and in the data set on Rattus norvegicus [14] was inactive. Also, the half-maximal inhibitory concentration (IC50) at Nischarin came to 0.856 µM. Also, the outcome in the data set with Rattus norvegicus [7], with Rattus norvegicus [9] and in the data set with Rattus norvegicus [13] was Active. In addition, in data set [12], the Ki was found to be 0.0064 µM.
On Nischarin, `Cl.c1ccc2c(c1)cnn2CC1=NCCN1` displayed an IC50 of 19.4 µM. The compound also registered a Ki in [12] of 0.0185 µM.
The like results for `Cc1cccc2cnn(CC3=NCCN3)c12.Cl` were, in that order, 96.4 µM and 0.607 µM.

These data come from ChEMBL document CHEMBL1926556, “Synthesis and biological activities of 2-[(heteroaryl)methyl]imidazolines” (Bioorg Med Chem, 2012).
